Experimental data reported in publication PMC6778631 (Cancer Science, 2019).
Numbering of substitutions follows the chain as printed.

Experiments:
TF‐1/IDH2‐R140Q cells [1] = experiment: Cell-based inhibition of 2-HG production; conditions: Homo sapiens, 72 h, read-out: IC50, anti-2-HG activity
TF‐1/IDH2‐R140Q cells [2] = experiment: Cell proliferation assay; format: cell-based, human; conditions: 7 d + 7 d without hGM-CSF
IDH1‐WT = IDH1‐WT (Homo sapiens, UniProt O75874); experiment: Cell-based enzyme assay, lysates of U-87 MG/IDH1-WT cells; format: biochemical
Sequence of IDH1‐WT (O75874 whole entry): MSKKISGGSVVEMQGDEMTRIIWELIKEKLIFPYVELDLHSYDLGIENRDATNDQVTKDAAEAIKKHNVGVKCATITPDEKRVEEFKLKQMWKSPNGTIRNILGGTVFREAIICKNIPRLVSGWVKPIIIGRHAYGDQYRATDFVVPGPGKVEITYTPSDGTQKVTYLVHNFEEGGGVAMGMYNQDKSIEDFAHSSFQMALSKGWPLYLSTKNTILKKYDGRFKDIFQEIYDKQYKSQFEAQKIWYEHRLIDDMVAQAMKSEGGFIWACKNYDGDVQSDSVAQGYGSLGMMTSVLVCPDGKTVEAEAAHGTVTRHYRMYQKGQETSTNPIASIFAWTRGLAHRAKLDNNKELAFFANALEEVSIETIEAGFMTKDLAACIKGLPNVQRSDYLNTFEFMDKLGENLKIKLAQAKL

U‐87 MG/IDH2‐R140Q cells = experiment: Cell-based inhibition of 2-HG production; conditions: Homo sapiens, 72 h, read-out: Inhibition of 2-HG production
IDH1‐R132H = IDH1‐R132H (Homo sapiens, UniProt O75874, R132H); experiment: Cell-based enzyme assay, lysates of U-87 MG/IDH1-R132H cells; format: biochemical
Sequence of IDH1‐R132H (O75874 whole entry R132H): as the sequence (O75874 whole entry) above, with R132H counted along it

TF‐1/IDH2‐R140Q cells [3] = experiment: Erythroid differentiation under EPO, HBG mRNA by qRT-PCR; format: cell-based, human; conditions: 7 d + 7 d EPO
Summary of the method: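 TF-1 cells carrying doxycycline-inducible IDH2-R140Q got test compound for 7 d in RPMI-1640, 10% FBS, 2 ng/mL hGM-CSF. GM-CSF was then replaced by EPO (2 IU/mL) for another 7 d with compound present. HBG mRNA was measured in cell pellets by SYBR qRT-PCR, with GAPDH primers also used. Means ± SD of triplicates.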

IDH2‐R140Q [4] = biological target: T1, IDH2‐R140Q (Homo sapiens, UniProt P48735, R140Q); experiment: Cell-based enzyme assay, lysates of U-87 MG/IDH2-R140Q cells; format: biochemical; conditions: IC50, inhibition of IDH2-R140Q enzymatic activity
T1 sequence (P48735 40-452 R140Q): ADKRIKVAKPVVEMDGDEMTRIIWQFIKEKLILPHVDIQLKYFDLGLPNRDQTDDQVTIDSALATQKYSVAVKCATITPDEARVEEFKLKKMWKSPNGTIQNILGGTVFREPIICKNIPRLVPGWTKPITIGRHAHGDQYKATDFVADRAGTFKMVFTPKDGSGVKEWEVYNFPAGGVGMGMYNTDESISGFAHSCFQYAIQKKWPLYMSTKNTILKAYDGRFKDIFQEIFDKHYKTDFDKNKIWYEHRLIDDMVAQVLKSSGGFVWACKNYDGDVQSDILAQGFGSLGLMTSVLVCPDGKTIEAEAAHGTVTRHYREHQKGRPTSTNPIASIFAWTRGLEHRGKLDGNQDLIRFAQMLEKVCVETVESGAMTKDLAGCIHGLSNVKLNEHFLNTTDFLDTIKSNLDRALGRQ

TF‐1/IDH2‐R172K cells [5] = experiment: Erythroid differentiation under EPO, HBG mRNA by qRT-PCR; format: cell-based, human; conditions: 7 d + 7 d EPO
IDH1‐R132C = IDH1‐R132C (Homo sapiens, UniProt O75874, R132C); experiment: Cell-based enzyme assay, lysates of U-87 MG/IDH1-R132C cells; format: biochemical
Sequence of IDH1‐R132C (O75874 whole entry R132C): as the sequence (O75874 whole entry) above, with R132C counted along it

IDH2‐R172K [6] = biological target: T2, IDH2‐R172K (Homo sapiens, UniProt P48735, R172K); experiment: Cell-based enzyme assay, lysates of U-87 MG/IDH2-R172K cells; format: biochemical
T2 sequence (P48735 40-452 R172K): T1 sequence (P48735 40-452 R140Q) with Q101R, R133K

IDH2‐R140Q [7] = biological target: T1, IDH2‐R140Q; experiment: Cellular thermal shift assay in U-87 MG cells; format: binding; conditions: 1 h treatment
IDH2‐WT = biological target: T3, IDH2‐WT (Homo sapiens, UniProt P48735); experiment: Cell-based enzyme assay, lysates of U-87 MG/IDH2-WT cells; format: biochemical
T3 sequence (P48735 40-452): T1 sequence (P48735 40-452 R140Q) with Q101R

IDH2‐R140Q‐Q316A = biological target: T4, IDH2‐R140Q‐Q316A (Homo sapiens, UniProt P48735, Q316A/R140Q); experiment: Cellular thermal shift assay in U-87 MG/IDH2-R140Q-Q316A cells; format: binding; conditions: 1 h treatment
T4 sequence (P48735 40-452 R140Q/Q316A): T1 sequence (P48735 40-452 R140Q) with Q277A

TF‐1/IDH2‐R172K cells [8] = experiment: Cell-based inhibition of 2-HG production; conditions: Homo sapiens, 72 h, read-out: IC50, anti-2-HG activity
wild‐type IDH2 = biological target: T5, wild‐type IDH2 (Homo sapiens, UniProt P48735); experiment: Cellular thermal shift assay in U-87 MG cells; format: binding; conditions: 1 h treatment
T5 sequence (P48735 40-452): T1 sequence (P48735 40-452 R140Q) with Q101R

TF‐1/IDH2‐R172K cells [9] = experiment: Cell proliferation assay; format: cell-based, human; conditions: 7 d + 7 d without hGM-CSF
IDH2‐R172K [10] = biological target: T2, IDH2‐R172K; experiment: Cellular thermal shift assay in U-87 MG cells; format: binding; conditions: 1 h treatment

IC50 (TF‐1/IDH2‐R140Q cells [1]): 24.7 ± 2.3 nM
Inhibitory effect on IDH1-WT enzymatic activity (IDH1‐WT): no apparent inhibitory effects
Inhibitory effect on IDH1-R132H enzymatic activity (IDH1‐R132H): no apparent inhibitory effects
IC50 (IDH2‐R140Q [4]): 229 ± 23.2 nM
Inhibitory effect on IDH1-R132C enzymatic activity (IDH1‐R132C): no apparent inhibitory effects
IC50 (IDH2‐R172K [6]): 625 ± 146 nM
Thermal stabilization of IDH2-R140Q (CETSA) (IDH2‐R140Q [7]): apparent thermal‐stabilization effect
Inhibitory effect on IDH2-WT enzymatic activity (IDH2‐WT): no apparent inhibitory effects
Thermal stabilization in U-87 MG/IDH2-R140Q-Q316A cells (CETSA) (IDH2‐R140Q‐Q316A): lost
IC50 (TF‐1/IDH2‐R172K cells [8]): 732 ± 331 nM
Thermal stabilization of wild-type IDH2 (CETSA) (wild‐type IDH2): Neither TQ05310 nor AG‐221 stabilized
Thermal stabilization of IDH2-R172K (CETSA) (IDH2‐R172K [10]): weak thermal‐stabilization effect
SMILES: CC(C)(O)CNc1nc(Nc2ccnc(C(F)(F)F)c2)nc(-c2cccc(C(F)(F)F)n2)n1 [AG‐221, enasidenib]
Effect on cell proliferation (MTT) (TF‐1/IDH2‐R140Q cells [2]): did not significantly inhibit proliferation
inhibition at 0.2 µM (U‐87 MG/IDH2‐R140Q cells): 67.3%
Effect on HBG levels (cell differentiation) (TF‐1/IDH2‐R140Q cells [3]): increased HBG
Effect on HBG levels (cell differentiation) (TF‐1/IDH2‐R172K cells [5]): increased HBG only in TF‐1/IDH2‐R140Q cells
Effect on cell proliferation (MTT) (TF‐1/IDH2‐R172K cells [9]): did not significantly inhibit proliferation
